Published values pooled from the literature.
PIK3CA: Phosphatidylinositol 4,5-bisphosphate 3-kinase catalytic subunit alpha isoform (PIK3CA, Homo sapiens, UniProt P42336)
FOLH1: Glutamate carboxypeptidase 2 (FOLH1, Homo sapiens, UniProt Q04609)
T1R2/T1R3: T1R2/T1R3 (Homo sapiens, UniProt Q7RTX0+Q8TE23)

Structure (SMILES) | target | assay | measurement | value
CCC(C(=O)N1C(=O)C(=Nc2ccc(Cl)cc2Br)c2ccccc21)c1ccccc1 (stereo not shown) | PIK3CA | enzyme activity, inhibitor, ADP detection | IC50 | 0.409 µM
CC[C@H](C)[C@H](NC(=O)C[C@@H](NC(=O)CCC(=O)O)C(=O)O)C(=O)N[C@H]1CCc2cccc3c2N(C1=O)[C@H](C(=O)NCc1cn[nH]n1)C3 | Granzyme B (GZMB, Homo sapiens, UniProt P10144) | enzyme activity, inhibitor, fluorescence | Ki | 0.0072 µM
CC1(C)CN(CCCCC(=O)N[C@H](Cc2ccccc2)C(=O)N[C@H](Cc2ccccc2)C(=O)N[C@H](CCCCNC(=O)CCCCCCC(=O)NCCCC[C@H](NC(=O)N[C@@H](CCC(=O)O)C(=O)O)C(=O)O)C(=O)O)CC[N]2CC(C)(C)[S][Tc]2(=[O])[S]1 (stereo partly shown) | FOLH1 | binding, radioligand | Kd | 0.0133 µM
CN(C)C(=O)c1cc2cnc(Nc3cc(C(F)(F)F)c(-c4cccc5c(=O)cc(N6CCOCC6)oc45)cn3)nc2n1C1CCCC1 | PIK3CA | enzyme activity, inhibitor, radiometric | IC50 | > 10 µM
O=C1C(=Nc2ccc(Cl)cc2)c2ccccc2N1Cc1ccc(Br)cc1 | PIK3CA | enzyme activity, inhibitor, ADP detection | IC50 | 0.0298 µM
CC1=CC(=O)NS(=O)(=O)O1 | T1R2/T1R3 | calcium signal, agonist | EC50 | 1340 µM
CN(C)C(=O)c1cc2cnc(Nc3ccc(-c4cccc5c(=O)cc(N6CCOCC6)oc45)cc3)nc2n1C1CCCC1 | PIK3CA | enzyme activity, inhibitor, radiometric | IC50 | 0.472 µM
CC1(C)CN(CCCCC(=O)N[C@@H](CCCCNC(=O)CCCCCCC(=O)NCCCC[C@H](NC(=O)N[C@@H](CCC(=O)O)C(=O)O)C(=O)O)C(=O)O)CC[N]2CC(C)(C)[S][Tc]2(=[O])[S]1 (stereo partly shown) | FOLH1 | binding, radioligand | Kd | 0.0144 µM
O=S(=O)(O)NC1CCCCC1 | T1R2/T1R3 | calcium signal, agonist | EC50 | 2750 µM
CC(C)c1cccc(C(C)C)c1N=C1C(=O)N(Cc2ccc(Br)cc2)c2ccccc21 | Phosphatidylinositol 4,5-bisphosphate 3-kinase catalytic subunit beta isoform (PIK3CB, Homo sapiens, UniProt P42338) | enzyme activity, inhibitor, ADP detection | IC50 | 0.0862 µM
CC1(C)CN(CCCCC(=O)N[C@@H](CCC(=O)O)C(=O)N[C@@H](CCC(=O)O)C(=O)N[C@H](CCCCNC(=O)CCCCCCC(=O)NCCCC[C@H](NC(=O)N[C@@H](CCC(=O)O)C(=O)O)C(=O)O)C(=O)O)CC[N]2CC(C)(C)[S][Tc]2(=[O])[S]1 (stereo partly shown) | FOLH1 | binding, radioligand | Kd | 0.0061 µM
CCc1ccc(N=C2C(=O)Nc3ccccc32)cc1 | PIK3CA | enzyme activity, inhibitor, ADP detection | IC50 | 0.098 µM
CN(C)C(=O)c1cc2cnc(Nc3cccc(-c4cccc5c(=O)cc(N6CCOCC6)oc45)c3)nc2n1C1CCCC1 | PIK3CA | enzyme activity, inhibitor, radiometric | IC50 | 8.17 µM
